Measured values taken from ChEMBL document CHEMBL4513216, “Probing the Open Global Health Chemical Diversity Library for Multistage-Active Starting Points for Next-Generation Antimalarials” (ACS Infect Dis, 2020).

Assay: Toxicity liver stage against HepG2, at 10uM
Assay type: cell-based
Set-up: test concentration 10 uM, cell line HepG2-A16-CD81EGFP
Conditions: human, HepG2-A16-CD81EGFP cells; read-out: INHIBITION
How it was run: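 Uninfected HepG2-A16-CD81EGFP cells, 3 × 10^3 per well, 1536-well, plated on prespotted compound at 10 μM final, parasite-free screening media added to match infected plates; puromycin 10 μM positive, DMSO 0.5% negative; run in parallel with 48 h PbLuc assay at 37 °C, 5% CO2; viability by CellTiter-Glo luminescence, normalized to controls.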

In the case of `COCC(O)CN1CCC(=O)N(CC2CC2)Cc2ccccc21` (stereo not drawn), the cytotoxicity at 10 µM was 2.76%.
Work on `Cc1sc(-n2cnnn2)c(C(=O)NC(C)C)c1C` yielded a cytotoxicity at 10 µM of 2.83%.
Work on `O=C(c1cc(=O)c(OCc2ccccc2F)co1)N1CCSCC1` yielded a cytotoxicity at 10 µM of -3.82%.
Compound `O=C(c1cc(=O)c(OCc2ccccc2)co1)N1CCSCC1` has a cytotoxicity at 10 µM of -0.295%.
`COc1ccc(CC(=O)Nc2ccc3ncn(C(C)C)c(=O)c3c2)cc1` gave a cytotoxicity at 10 µM of 3.97%.
With `CC(=O)Nc1cccc2c1ccn2CC(=O)Nc1nc[nH]n1` the cytotoxicity at 10 µM was -0.79%.
`O=S(=O)(NC1=NCN(CCc2cccs2)CN1)c1ccccc1` showed a cytotoxicity at 10 µM of -3.32%.
`Cc1cnc(CC2COCCN(C(=O)c3cncs3)C2)cn1` (stereo not drawn) gave a cytotoxicity at 10 µM of 3.65%.
For `CCC(=O)N1CCCC(c2cc(Nc3ncccn3)nc(C)n2)C1` (stereo not drawn), the cytotoxicity at 10 µM was -3.48%.
`c1ccc(-c2nc(CCNCc3ccncc3)co2)cc1` gave a cytotoxicity at 10 µM of 6.07%.
`O=C(COc1ccc(Cl)cc1)NCc1nncn1C1CC1` gave a cytotoxicity at 10 µM of 7.67%.
In the case of `CCc1cc(CNC(=O)c2cc(NC(=O)C(C)C)ccc2Cl)[nH]n1`, the cytotoxicity at 10 µM was 9.36%.
Compound `Cc1noc(CCNC(=O)c2ccc(N(C)C)c(F)c2)n1` has a cytotoxicity at 10 µM of 6.05%.
`O=C(C(c1ccccc1)S(=O)(=O)c1ccccc1)N1CCCCC1` (stereo not drawn) showed a cytotoxicity at 10 µM of -6.01%.
`CS(=O)(=O)CCCN1CCN(C(C#N)c2ccccc2)CC1` (stereo not drawn) showed a cytotoxicity at 10 µM of -3.14%.
Compound `CN(Cc1ccccn1)C(=O)CNC(=O)N1CCc2ccccc2C1` has a cytotoxicity at 10 µM of 2.8%.
For `CC(C)COc1cncc(N(C)C2CCN(c3ncccn3)CC2)n1`, the cytotoxicity at 10 µM was 0.583%.
Compound `CCc1ccc(NC(=O)C(C)Nc2cccc3c2OCCO3)cc1` (stereo not drawn) has a cytotoxicity at 10 µM of 0.788%.
For `CCOCC1CCCN(C(=O)NCc2cn3c(C)cccc3n2)C1` (stereo not drawn), the cytotoxicity at 10 µM was 12.8%.
`NC(=O)COc1ccc(CNC(=O)CN2CCc3ccccc32)cc1` showed a cytotoxicity at 10 µM of -4.07%.
In the case of `CCc1ccc(CNCC2CCN(CCO)CC2)cc1`, the cytotoxicity at 10 µM was -6.73%.
For `CNc1cc(N2CCCC2CNCc2cccnc2C)ncn1` (stereo not drawn), the cytotoxicity at 10 µM was 0.759%.
`CCN(C(C)c1cccc(O)c1)S(=O)(=O)c1cccnc1` (stereo not drawn) gave a cytotoxicity at 10 µM of 10.8%.
`CCC(=O)N(CCC(=O)O)Cc1ccc(F)c(F)c1` showed a cytotoxicity at 10 µM of -1.99%.
Compound `COCc1noc(-c2nn(-c3ccccc3F)c3c2CCC3)n1` has a cytotoxicity at 10 µM of -2.68%.
Work on `Cc1cc(F)ccc1N1CCCC(NC2CCOCC2)C1=O` (stereo not drawn) yielded a cytotoxicity at 10 µM of -11.3%.
Compound `CN(Cc1ncnn1C)C(=O)Nc1ccc(OC(F)F)cc1` has a cytotoxicity at 10 µM of -0.778%.
`Cc1nn(C)c(C)c1Cc1nc(N(C)C)no1` gave a cytotoxicity at 10 µM of 7.06%.
In the case of `COc1c(C)cnc(CN2CCCC2c2noc(C3CC3)n2)c1C` (stereo not drawn), the cytotoxicity at 10 µM was -0.0422%.
`Clc1cccc(CNc2cnn(CCN3CCCCC3)c2)c1` gave a cytotoxicity at 10 µM of 0.889%.
With `Cc1nn(C)c2ncc(CN3CCN(Cc4ccco4)CC3)cc12` the cytotoxicity at 10 µM was 0.243%.
Work on `Cc1nnc(CN2CCCC2c2ccc(Cl)c(Cl)c2)o1` (stereo not drawn) yielded a cytotoxicity at 10 µM of -1.7%.
In the case of `CN(CC1CN(CCn2cc(C#N)cn2)CCO1)c1cccnn1` (stereo not drawn), the cytotoxicity at 10 µM was 1.85%.
With `Cc1noc(C)c1CN1CCCC(CN(C(=O)OC(C)(C)C)C(C)C)C1` (stereo not drawn) the cytotoxicity at 10 µM was 2.42%.
Compound `COCc1cccc(NC(C)C(=O)N(C)Cc2cccc(F)c2)c1` (stereo not drawn) has a cytotoxicity at 10 µM of 12.2%.
`COCC(=O)N1CCN(C(=O)c2scnc2C)CC1` gave a cytotoxicity at 10 µM of -9.75%.
For `Cc1cc(NC(=O)CN2CCCC2c2noc(C3CC3)n2)no1` (stereo not drawn), the cytotoxicity at 10 µM was -13%.
Work on `O=C(c1ccsc1)N1CCN2C[C@H](OCc3cccnc3)C[C@H]2C1` yielded a cytotoxicity at 10 µM of 0.59%.
In the case of `CC1(C)CC1(C(=O)N1CC(c2cccnc2)C1)c1ccc(F)cc1` (stereo not drawn), the cytotoxicity at 10 µM was -9.41%.
`COc1ccc(-n2cccn2)c(CN2CCC(O)(CO)CC2)c1` showed a cytotoxicity at 10 µM of 3.4%.
`CNc1nc(C(=O)N2CCCCC2c2ccc(CN(C)C)cc2)cs1` (stereo not drawn) gave a cytotoxicity at 10 µM of -2.86%.
In the case of `CSCc1nc(CCNC(=O)C(N)c2c(C)n[nH]c2C)cs1` (stereo not drawn), the cytotoxicity at 10 µM was -3.95%.
Work on `CNc1ccc(Cl)cc1C(=O)N1CCC(Cn2cc(CN)nn2)CC1` yielded a cytotoxicity at 10 µM of -2.37%.
In the case of `Cc1cnccc1CNCc1ccc(OC23CCCN(CC2)C3)cc1` (stereo not drawn), the cytotoxicity at 10 µM was -12.3%.
Work on `Cc1cc(C)n(C2CCN(c3ncnc4sc5c(c34)CCNC5)C2)n1` (stereo not drawn) yielded a cytotoxicity at 10 µM of 17.3%.
With `COc1cc(OC)nc(N2CCCC(c3nccn3CCN(C)C)C2)n1` (stereo not drawn) the cytotoxicity at 10 µM was 5.12%.
In the case of `O=C1NCC2(CCCN(C(=O)c3ccc4c(c3)CCO4)C2)O1` (stereo not drawn), the cytotoxicity at 10 µM was 2.32%.
With `CC(C)=CCCC1(C)CCC(=O)N(CCc2nc(N)cc(O)n2)C1` (stereo not drawn) the cytotoxicity at 10 µM was 0.361%.
`O=C1NC[C@@]2(C(=O)O)CN(Cc3ccc(Oc4ccccc4)cc3)C[C@@H]12` gave a cytotoxicity at 10 µM of -8.39%.
With `CC(C)c1noc(CN(C)C(=O)c2ccccc2-c2nc[nH]n2)n1` the cytotoxicity at 10 µM was 10.4%.
In the case of `c1ccc(CCc2n[nH]c(C3CCOC3)n2)cc1` (stereo not drawn), the cytotoxicity at 10 µM was 2.78%.
Work on `CC(O)CN1CCC(CN(C)Cc2cccc(C(=O)N(C)C)c2)CC1` (stereo not drawn) yielded a cytotoxicity at 10 µM of -5.74%.
In the case of `CCCC(=O)N1CCC(C(=O)NCCNc2ncccn2)CC1`, the cytotoxicity at 10 µM was -20%.
`COc1cccc2cc(CNCc3ccc(N4CCCC4)nc3)oc12` gave a cytotoxicity at 10 µM of -5.42%.
With `Cc1cc(C)n(C2CCCN(C(=O)CCc3nccs3)C2)n1` (stereo not drawn) the cytotoxicity at 10 µM was -28.1%.
`COc1ccc(C2CCCN2C(=O)NCCn2ccnc2)cc1` (stereo not drawn) showed a cytotoxicity at 10 µM of -9.13%.
For `O=C(Nc1nccs1)NC1CCN(CC2CCCC2)CC1`, the cytotoxicity at 10 µM was -8.07%.
Compound `c1coc(-c2nc(CNCCn3cccn3)cs2)c1` has a cytotoxicity at 10 µM of -13.8%.
In the case of `CCOc1ccccc1OC1CCN(C(=O)c2cnsn2)CC1`, the cytotoxicity at 10 µM was 0.32%.
For `CCn1cc(NC(=O)NCC(C)N(C)C)cn1` (stereo not drawn), the cytotoxicity at 10 µM was -18.8%.
In the case of `COc1ccccc1CC(=O)N1CCCC(n2nc(C)nc2C)C1` (stereo not drawn), the cytotoxicity at 10 µM was -4.47%.
In the case of `Cc1nc(C)n(CC2CCCCN2CCOc2cccc(C#N)c2)n1` (stereo not drawn), the cytotoxicity at 10 µM was -10%.
Compound `CCc1nc(C2CCCN(C(=O)c3cc(C(C)C)[nH]n3)C2)no1` (stereo not drawn) has a cytotoxicity at 10 µM of -1.24%.
For `Cc1nc(CNC(=O)N(CCCO)C2CCc3ccccc32)oc1C` (stereo not drawn), the cytotoxicity at 10 µM was -13.5%.
With `Cc1nc(C2CCCN2Cc2nccn2CC(F)(F)F)no1` (stereo not drawn) the cytotoxicity at 10 µM was -16.5%.
With `Cc1ccc(C(=O)N(C)Cc2cc(C)on2)cn1` the cytotoxicity at 10 µM was -3.05%.
`Cc1cc(NC(=O)CN(CC2CCOC2)C2CC2)no1` (stereo not drawn) gave a cytotoxicity at 10 µM of 1.65%.
Compound `Cc1nc(C2CCCN(C(=O)COCc3ccccc3)C2)no1` (stereo not drawn) has a cytotoxicity at 10 µM of -2%.
With `Cc1ccc(NS(=O)(=O)c2cc3c(c(C(=O)O)c2)OCCO3)cc1F` the cytotoxicity at 10 µM was -5.77%.
`CCc1cccc(N2CCC(NC(=O)C3CCOCC3)CC2)c1` showed a cytotoxicity at 10 µM of -8.93%.
For `CCc1nccn1C1CCCN(C(=O)c2cncnc2C)C1` (stereo not drawn), the cytotoxicity at 10 µM was -11.8%.
In the case of `O=C(CCCOCc1ccccc1)N1CCCC(n2cncn2)C1` (stereo not drawn), the cytotoxicity at 10 µM was -17.5%.
Work on `O=C(CCc1ccc(F)c(F)c1)N1CCCCC1Cn1cccn1` (stereo not drawn) yielded a cytotoxicity at 10 µM of -8.01%.
Work on `CCn1cnnc1CNC(=O)N1CCN(C(C)C)CC1` yielded a cytotoxicity at 10 µM of -18.1%.
With `CC(C)c1nnc2n1CCN(C(=O)c1ccc(S(C)(=O)=O)cc1)C2` the cytotoxicity at 10 µM was -0.252%.
Work on `CO[C@H]1CN(CC2CCOCC2)[C@@H]2CCCO[C@H]12` yielded a cytotoxicity at 10 µM of -100%.
`CO[C@@H]1CC[C@H]2[C@H]1OCCN2CC1CCOCC1` showed a cytotoxicity at 10 µM of -20.3%.
For `COCC(=O)N1CCN(CCn2cccn2)c2nc(C)ccc2C1`, the cytotoxicity at 10 µM was 10.5%.
Work on `COc1cccc(CN2CCC3(CCN(C(=O)C4CC=CC4)CC3)C2)c1` yielded a cytotoxicity at 10 µM of -0.602%.
With `N#Cc1cccc(N2CC3(CCN(C(=O)c4ccncc4)C3)CC2=O)c1` (stereo not drawn) the cytotoxicity at 10 µM was -1.75%.
Compound `CCN1C[C@@H]2[C@@H](OC)CCN(S(=O)(=O)c3ccccc3F)[C@@H]2C1` has a cytotoxicity at 10 µM of -0.902%.
In the case of `c1cnc(N2CCO[C@H]3[C@H](OCC4CC4)CC[C@@H]32)nc1`, the cytotoxicity at 10 µM was 5.88%.
`CCn1cc(CN2C[C@@H]3CC[C@H]2CN(C(=O)c2cnccn2)C3)cn1` showed a cytotoxicity at 10 µM of -8.39%.
